Assay outcomes from PubChem BioAssay.
Only some compounds are listed: those with a hit (about 2.7% of all), similar ones and a draw of the others.
PfM18AAP inh-1 – blocks P. falciparum M18 aspartyl aminopeptidase. recombinant PfM18AAP, H-Glu-NHMec fluorogenic cleavage. inhibition, % at 7.35 µM. hit rate 1.2% among 290,000;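 active = inhibition above the campaign mean inhibition over all tested compounds plus 3 SD, cut at about 28% in these data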;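 also: 0% = plate median of test compound wells and 100% = 2 mM ZnCl2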
IMP-1 inhibitor – blocks Pseudomonas aeruginosa IMP-1 metallo-beta-lactamase; purified IMP-1, nitrocefin hydrolysis, epi-absorbance fluorescence; inhibition, % at 5.6 µM; hit rate 0.45% among 290,000;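 active = inhibition above the mean plus 3 SD of all compounds in the same screening run, cut at about 4.5% in these data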;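 also: 0% = IMP-1 with DMSO and 100% = DMSO wells lacking enzyme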
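System: purified IMP-1 / Input: IMP-1 dispensed at 0.2 nM / Medium: 50 mM HEPES pH 7.1, 50 µM ZnSO4, 0.05% Brij 35 / Timing: 15 min enzyme–compound preincubation, then 25 min nitrocefin reaction, 25 °C / Technique: plate fluorescence quenching by hydrolysis product, ex 480/em 530 nm / Repeats: singlicate testing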
CTSL1 counter-1 – counter-screen for PFM18AAP inhibitors: inhibitors of F. hepatica cathepsin L1; recombinant F. hepatica cathepsin L1, Z-Leu-Arg-MCA fluorescence; inhibition, % at 5.96 µM; hit rate 0.49% among 300,000;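 active = inhibition above the mean of all tested compounds plus 3 SD, set per screening campaign, cut at about 17% in these data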;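 also: 0% = plate median of test compound wells and 100% = 1 µM Z-Phe-Ala-diazomethylketone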
VIM-2 inh – blocks Pseudomonas aeruginosa VIM-2 metallo-beta-lactamase | AID 1527 | purified VIM-2, nitrocefin hydrolysis, epi-absorbance fluorescence | inhibition, % at 5.6 µM | hit rate 0.89% among 290,000;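 active = inhibition above the mean of all tested compounds plus 3 SD, cutoff set per screening run, cut at about 7.5% in these data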;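 also: red hydrolysis product quenches plate fluorescence so inhibitors raise well fluorescence; 0% = enzyme with DMSO and 100% = DMSO without enzyme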
PfM18AAP inh-2 – confirmation of Plasmodium falciparum M18 aspartyl aminopeptidase inhibitors | AID 2170 | hit rate 28% among 2,400 | recombinant PfM18AAP, H-Glu-NHMec fluorogenic cleavage | inhibition, % at 7.35 µM | shares compounds with PfM18AAP inh-1;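 active = mean inhibition over replicate wells above the hit cutoff set for the earlier primary screen, cut at about 29% in these data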;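 also: 0% = median of test compound wells and 100% = 2 mM ZnCl2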
CTSL1 counter-2 – Cathepsin L (human) inhibition, confirmation | shares compounds with PfM18AAP inh-1 | inhibition, % at 5.96 µM | 2,400 tested, under 10 active | purified cathepsin L1, Z-Leu-Arg-MCA fluorescence;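 active = average inhibition across replicates above the hit cutoff set in the earlier primary screen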;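 also: 0% = median of test compound wells and 100% = Z-Phe-Ala-diazomethylketone 1 µM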
Target sequence (P07711 whole entry, looked up): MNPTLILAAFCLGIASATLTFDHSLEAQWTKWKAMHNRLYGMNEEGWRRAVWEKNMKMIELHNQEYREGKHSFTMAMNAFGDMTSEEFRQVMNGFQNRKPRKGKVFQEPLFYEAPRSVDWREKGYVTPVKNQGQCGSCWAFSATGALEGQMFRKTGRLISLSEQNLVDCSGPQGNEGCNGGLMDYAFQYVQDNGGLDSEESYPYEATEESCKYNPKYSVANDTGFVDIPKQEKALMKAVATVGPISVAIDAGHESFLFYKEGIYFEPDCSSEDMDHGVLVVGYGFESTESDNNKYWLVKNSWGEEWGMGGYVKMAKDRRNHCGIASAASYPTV
* marks the source's active call; other numbers are inactive results; x = no result shown.

SMILES	PfM18AAP inh-1	IMP-1 inhibitor	CTSL1 counter-1	VIM-2 inh	PfM18AAP inh-2	CTSL1 counter-2
Cc1c(Cl)cccc1N1C(=O)CC(N(O)c2ccccc2)C1=O (configuration not stated)	33*	-5	-4	-3	-8	0
O=C1C=C(O)c2cccc3cccc1c23	21	-1	7	-1	x	x
O=C(CSc1nnc2ccccn12)Nc1nsc(-c2ccccc2)n1	1	-3	1	-2	x	x
CCOC(=O)c1c(NC(C)=O)sc2c1C1CCN2CC1	0	-1	0	-3	x	x
CCc1nc2ccc(C(=O)N3CCN(c4ccc([N+](=O)[O-])cc4)CC3)cc2nc1CC	-4	1	4	2	x	x
C=CCn1c2ccccc2c2nnc(SCC(=O)O)nc21	1	-1	1	2	x	x
COc1ccc(C(C)C)cc1S(=O)(=O)Nc1ccncc1	37*	-2	-3	-2	-58	-2
CN1CCCN(Cc2ccccc2Br)CC1	3	-4	3	-2	x	x
O=c1c(-n2cncn2)c[nH]n1-c1cccc(Cl)n1	67*	-4	-3	0	-14	-7
S=C(Nc1ccccc1)Nn1cnnc1	65*	-2	1	-1	61*	5
CCCCN1C(=O)C(=O)N(CC(=O)N2N=C3/C(=C/c4ccco4)CCCC3C2c2ccco2)C1=O (configuration not stated)	3	-2	6	-3	x	x
O=C1NC(=O)/C(=C\c2ccc(OCc3cccc([N+](=O)[O-])c3)cc2)N1	6	-2	-4	-1	x	x
CCCC(C)NC(=O)COc1ccc(S(=O)(=O)c2ccc(OCC(=O)NC(C)CCC)cc2)cc1 (configuration not stated)	7	-3	4	-3	x	x
OCCCc1ccc(O)c(O)c1	45*	0	1	2	27	3
CC1CCCN(C(c2ccccc2)c2sc3ncnn3c2O)C1 (configuration not stated)	55*	0	0	0	-28	1
Cc1cc(C)cc(NC(=O)Nn2cnnc2)c1	54*	-2	x	-3	37*	-3
COc1ccccc1-n1cc(CN2CCN(C3CCCCC3)C(CCO)C2)cn1 (configuration not stated)	-9	1	0	-3	x	x
CC(=O)NCCCNS(=O)(=O)c1ccc(C)cc1	4	-3	-1	-3	x	x
O=C(CN(C(=O)c1csnn1)c1ccccc1Cl)NC1CCCC1	2	-4	-1	-2	x	x
COc1cccc2c1Oc1ncccc1N(C(=O)CCC(=O)NCc1cccc(C)c1)C2	-3	0	-4	-1	x	x
NNC(=O)CNS(=O)(=O)c1ccc([N+](=O)[O-])cc1	35*	-3	-1	-4	-3	0
CCOc1nc2cnccc2n(CC(=O)Nc2cccc(C)c2)c1=O	-2	-3	0	-1	x	x
COc1ccc(/C=N/Nc2ncc(Br)cn2)c(OC)c1	38*	0	3	-2	-47	-3
O=C(Cc1ccccc1)NCC(=O)OCC(=O)c1ccc([N+](=O)[O-])cc1	39*	0	-4	2	4	-10
COc1cccc(C(=O)NCc2n[nH]c(=S)n2-c2cccc(C)c2)c1	7	-4	14	3	x	x
SMILES	PfM18AAP inh-1	IMP-1 inhibitor	CTSL1 counter-1	VIM-2 inh	PfM18AAP inh-2	CTSL1 counter-2
Cn1c(=O)c2ccccc2n2c(=S)[nH]nc12	25	-4	0	2	x	x
CCCN1CCN(C(=O)c2oc3c(Cl)cccc3c2C)CC1	1	-2	2	-2	x	x
Cc1cc(NN)nc(NS(=O)(=O)c2ccccc2Cl)n1	39*	-3	-1	-1	-2	2
Cc1ccc(S(=O)(=O)Nc2ccc(O)c(Sc3ncn[nH]3)c2)cc1	56*	-3	-6	-5	22	-9
COc1ccc(-c2cc(C(F)(F)F)nc(N3CCCCCC3)n2)cc1	-3	-3	3	-2	x	x
O=C(NC1CCCCC1)C(c1ccncc1)N(Cc1ccc2c(c1)OCO2)C(=O)C(F)(F)F (configuration not stated)	41*	-3	0	-1	16	9
CC1=CC(C)C2(CO)COC(c3ccccc3O)C1C2C (configuration not stated)	1	3	-3	-1	x	x
O=C(O)c1ccc2c(c1)C1C=CCC1C(c1ccncc1)N2 (configuration not stated)	37*	1	3	1	7	-2
Cc1cc(=O)n2[nH]c(N)c(N=Nc3ccccc3)c2n1	41*	-6	1	-2	32*	8
O=C(c1ccc(Cl)cc1)c1c[nH]cc1-c1ccccc1	37*	4.5*	2	2	-43	1
COc1cc(/C=N\NC(=O)C2CC3C=CC2C3)ccc1O (configuration not stated)	4	-2	-2	-5	x	x
O=C(OCC(=O)N1CCN(C(=O)c2ccco2)CC1)c1cc(-c2ccc(F)cc2)nc2ccccc12	5	-3	-4	-5	x	x
CCCCN(CC)CCNC(=S)Nc1ccc2nc(N3CCN(C)CC3)cc(C)c2c1	-7	0	3	1	x	x
CCOC(=O)CNC(=S)n1ncnc1N	58*	-1	0	2	-14	2
C=CCn1c(SCCN2CCOCC2)nc2c1c(=O)[nH]c(=O)n2C	12	-3	3	-1	x	x
O=C(NNc1nc2c(F)cccc2s1)c1ccccc1	43*	-6	-2	-6	25	-2
Cc1c(NC(=O)c2ccc3c(c2)OCO3)c(=O)n(-c2ccccc2)n1C	-3	-4	-1	-3	x	x
Nc1c(C(=O)NCCc2ccccc2)sc2nc(N3CCOCC3)c3c(c12)CCCC3	37*	-2	0	1	-17	-3
CCOC(=O)N1CCN(C(=O)COC(=O)C2CCN(S(=O)(=O)c3c(C)c(C)cc(C)c3C)CC2)CC1	x	x	5	x	x	x
O=c1c2ccccc2cnn1Cc1n[nH]c(=S)n1-c1ccc(Cl)cc1	35*	-3	-7	2	5	-8
COc1cc(C(=O)n2nc(C)cc2C)ccc1O	14	-4	-3	-2	x	x
O=C(NNc1ccccc1[N+](=O)[O-])Nc1ccc(Cl)c(Cl)c1	28	-2	6	-2	x	x
Cc1oc(-c2ccc3c(c2)OCCO3)cc1C(=O)NC(CCC(=O)O)C(=O)O (configuration not stated)	38*	-4	0	-2	-12	8
COc1ccc(Nc2ncnc3ccccc23)c(OC)c1	4	-2	-5	-5	x	x
CCOC(=O)c1ccc(N2CSC3=C(C#N)C(c4cccs4)CC(=O)N3C2)cc1 (configuration not stated)	32*	-1	2	-3	-8	6
O=C(Nn1c(O)c(C=C2N=c3ccccc3=N2)sc1=S)c1ccccc1Cl	54*	-4	2	-4	-30	-1
O=C1CSC(=S)N1/N=C/c1c(F)cccc1F	37*	12*	-1	-2	-4	2
